High-throughput results: PubChem BioAssay, Sanford-Burnham Center for Chemical Genomics
SENP1 inh: blocks the human SENP1 SUMO protease catalytic domain | recombinant SENP1 catalytic domain, CyPet-SUMO1-YPet FRET cleavage | AID 624204 | Q9P0U3 | inhibition, % at 10 µM | 0.21% of 360,000 active;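 active = inhibition at least 30% at 10 µM, raw YFP signal under a set limit, fluorescence ratio 0.5 to 1.5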;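 note: 0% = enzyme with DMSO and 100% = no enzyme wells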
Target sequence (Q9P0U3 419-644 limits assumed): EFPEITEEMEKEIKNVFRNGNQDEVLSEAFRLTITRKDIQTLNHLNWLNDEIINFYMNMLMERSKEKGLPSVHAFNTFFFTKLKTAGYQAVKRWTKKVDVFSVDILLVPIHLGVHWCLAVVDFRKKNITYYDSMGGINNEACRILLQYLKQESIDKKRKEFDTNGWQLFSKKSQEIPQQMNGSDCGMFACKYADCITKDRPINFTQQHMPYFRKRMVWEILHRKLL
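Test system: human SENP1 catalytic domain; medium: Tris pH 8 buffer plus EDTA, NaCl, BME, BSA, NP40, catalase; incubation: 50 min reaction at room temperature; technique: FRET, CFP and YFP emission; controls: no-enzyme low control and enzyme-plus-DMSO high control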
NRP1-CendR mod: alters CendR peptide binding to human NRP-1; O14786; FAM-RPARPAR peptide binding to NRP-1, fluorescence polarization; inhibition, % at 25 µM; 0.85% of 360,000 active;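 active = inhibition or corrected inhibition above about 18%, plus a signal ratio from 0.5 to 1.5, limit read from the data, passing the limit was not always enough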
SENP7 inh: inhibitors of human SENP7 protease; recombinant SENP7, Z-RLRGG-aminoluciferin luminescence, 40 min; inhibition, % at 5 µM; 1.5% of 330,000 active; AID 434973;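 active = inhibition above about 50% at the single test dose, limit read from the data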;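 note: plate controls were DMSO with enzyme for no effect and no enzyme buffer wells for full effect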
SENP8 block-1: SENP8 (human) protease inhibition | recombinant SENP8, Nedd8 substrate fluorescence | 0.64% of 360,000 active | inhibition, % at 20 µM | Q96LD8 | AID 602440; in the data active = inhibition mostly above about 40%, no sharp cut-off; inactive = mostly below about 27%
Target sequence (Q96LD8 whole entry, looked up): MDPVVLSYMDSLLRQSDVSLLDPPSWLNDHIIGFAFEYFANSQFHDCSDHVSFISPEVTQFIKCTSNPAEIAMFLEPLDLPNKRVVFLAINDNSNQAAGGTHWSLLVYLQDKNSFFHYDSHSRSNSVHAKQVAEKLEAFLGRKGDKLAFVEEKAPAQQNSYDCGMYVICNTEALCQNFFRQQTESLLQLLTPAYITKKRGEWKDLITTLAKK
SENP8 block-2: SENP8 protease inhibition. 1.2% of 330,000 active. Q96LD8. purified SENP8, Z-RLRGG-aminoluciferin cleavage, luminescence. inhibition, % at 10 µM. AID 2540; in the data active = inhibition above about 50%
SENP6 block: SENP6 protease inhibition. Q9GZR1. Recombinant SENP6 catalytic domain, aminoluciferin luminescence. inhibition, % at 10 µM. 1.8% of 330,000 active. AID 2599;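 active = inhibition above about 50% at the single tested dose, limit read from the data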;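 note: plate controls were DMSO wells with enzyme for no effect and DMSO wells lacking enzyme for full effect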
SENP8 conf: confirmation of human SENP8 protease inhibitors | shares compounds with SENP7 inh | Recombinant SENP8, Z-RLRGG-aminoluciferin luminescence, 60 min | inhibition, % at 12.5 µM | 40% of 6,200 active | AID 488912;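 active = mean inhibition across replicates above about 50%, limit read from the data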
SENP6 confirm: confirmation of human SENP6 protease inhibitors; shares compounds with SENP7 inh; recombinant SENP6, Z-RLRGG-aminoluciferin luminescence; inhibition, % at 12.5 µM; 58% of 6,200 active; AID 488915
SENP7 confirm: confirmation of human SENP7 protease inhibitors | shares compounds with SENP7 inh | 69% of 6,200 active | inhibition, % at 12.5 µM | recombinant SENP7, Z-RLRGG-aminoluciferin luminescence, 40 min
Casp3 select: selectivity test for SENP inhibitors: human caspase-3 inhibition | shares compounds with SENP7 inh | purified caspase-3, Z-DEVD-aminoluciferin luminescence, 60 min | inhibition, % at 12.5 µM | 60% of 6,200 active;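 active = mean inhibition above about 50%, limit read from the data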;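 note: plate controls were enzyme with DMSO for no effect and wells without caspase-3 for full effect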
Target sequence (P42574 28-227 limits assumed): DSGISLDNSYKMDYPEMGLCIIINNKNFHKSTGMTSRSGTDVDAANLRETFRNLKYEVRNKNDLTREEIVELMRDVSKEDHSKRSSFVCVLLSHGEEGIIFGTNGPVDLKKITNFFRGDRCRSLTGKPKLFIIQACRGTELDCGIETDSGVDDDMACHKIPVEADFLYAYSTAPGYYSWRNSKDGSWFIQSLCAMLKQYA
SENP luc ctr: luminescence interference (SENP counter-screen); shares compounds with SENP7 inh; Pre-incubated SENP8/Z-RLRGG-aminoluciferin, luciferase luminescence interference; inhibition, % at 12.5 µM; 39% of 6,200 active;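 active = mean inhibition above about 50% when retested at one dose, limit read from the data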;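 note: plate controls were DMSO wells with completed reaction for no effect and substrate without enzyme for full effect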
Starred values were filed as active, the others as inactive. Compounds with a hit are over-represented: about 3.3% of the library has one in this group of screens.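 Rule for the calls, unless noted: active = mean inhibition above about 50% in the one-dose retest (limit read from the data); inactive = the rest.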

What do the screens show for `O=C(Nc1nc2ccsc2c(=O)s1)c1ccc(F)cc1`?
SENP1 inh: -32.6; NRP1-CendR mod: 2.2; SENP7 inh: 99.5*; SENP8 block-1: -82.6; SENP8 block-2: 93.8*; SENP6 block: 95.8*; SENP8 conf: 37.4; SENP6 confirm: 93.1*; SENP7 confirm: 47.4; Casp3 select: 55.6*; SENP luc ctr: 17.9

Results for OCCCNc1ncnc2c1ncn2[C@H]1CN(Cc2ccc(-c3ccccc3)cc2)C[C@@H](CO)O1 ?
SENP1 inh: 1.4; NRP1-CendR mod: -12.4; SENP8 block-1: 0.9

Results for CC(C)(C)n1c(O)c2n(c1=O)Cc1ccccc1N=C2c1ccccc1 ?
SENP1 inh: 2.0; NRP1-CendR mod: 4.3; SENP8 block-1: 13.1

Results for COc1ccc(S(=O)(=O)N(C)C[C@H]2Oc3ccc(NC(=O)NC4CCCCC4)cc3C(=O)N([C@H](C)CO)C[C@@H]2C)cc1 ?
SENP1 inh: 1.2; NRP1-CendR mod: 7.1; SENP7 inh: -6.7; SENP8 block-1: -0.8; SENP8 block-2: -17.7; SENP6 block: -13.7

How did O=C(c1cccnc1)N(Cc1ccccc1)C(c1ccccc1)c1nc2ccccc2[nH]1 (configuration not stated) do in these assays?
SENP1 inh: -0.7; NRP1-CendR mod: 10.1; SENP8 block-1: 8.0

What do the screens show for `COc1c(OC(C)=O)ccc(/C=C/c2ccc3ccccc3n2)c1[N+](=O)[O-]`?
SENP1 inh: 1.8; NRP1-CendR mod: -2.0; SENP7 inh: 90.8*; SENP8 block-1: 18.8; SENP8 block-2: 89.2*; SENP6 block: 93.8*; SENP8 conf: 86.0*; SENP6 confirm: 96.9*; SENP7 confirm: 98.7*; Casp3 select: 84.5*; SENP luc ctr: 41.4

What do the screens show for `NC(=O)c1ccccc1N/C=C/C(=O)c1cccs1`?
SENP1 inh: -60.0; NRP1-CendR mod: -2.0; SENP7 inh: 75.6*; SENP8 block-1: inactive; SENP8 block-2: 80.8*; SENP6 block: 91.7*; SENP8 conf: 3.9; SENP6 confirm: 89.5*; SENP7 confirm: 98.5*; Casp3 select: 93.5*; SENP luc ctr: 87.8*

Results for O=C(NCc1ccco1)c1cc2ccc(O)cc2oc1=O ?
SENP1 inh: -15.5; NRP1-CendR mod: -10.4; SENP7 inh: 95.6*; SENP8 block-1: -406.5; SENP8 block-2: 94.6*; SENP6 block: 98.2*; SENP8 conf: 99.2*; SENP6 confirm: 100.1*; SENP7 confirm: 103.4*; Casp3 select: 99.4*; SENP luc ctr: 99.0*

What do the screens show for `N/C(=N\OC(=O)c1ccco1)c1ccccc1`?
SENP1 inh: -0.7; NRP1-CendR mod: -1.9; SENP7 inh: 80.6*; SENP8 block-1: 5.9; SENP8 block-2: 81.9*; SENP6 block: 88.2*; SENP8 conf: 74.3*; SENP6 confirm: 75.2*; SENP7 confirm: 95.1*; Casp3 select: 90.1*; SENP luc ctr: 75.5*

Results for Cc1cn([C@H]2C[C@H](O)[C@@H](CCC(=O)NCc3cccc4ccccc34)O2)c(=O)[nH]c1=O ?
SENP1 inh: -0.6; NRP1-CendR mod: -3.9; SENP8 block-1: 14.6

What do the screens show for `COc1cc(OC)cc(C(=O)Nc2ccc3nc4n(c(=O)c3c2)CCCCC4)c1`?
SENP1 inh: 3.5; NRP1-CendR mod: 2.5; SENP7 inh: 82.6*; SENP8 block-1: 2.9; SENP8 block-2: 79.9*; SENP6 block: 81.4*; SENP8 conf: 86.9*; SENP6 confirm: 86.0*; SENP7 confirm: 97.6*; Casp3 select: 88.1*; SENP luc ctr: 55.0*

What do the screens show for `CC(=O)NN1C(=O)/C(=C\c2ccc(C)cc2)SC1=S`?
SENP1 inh: 2.0; NRP1-CendR mod: -4.1; SENP7 inh: -12.3; SENP8 block-1: 25.4; SENP8 block-2: -15.8; SENP6 block: 5.0

What do the screens show for `O=C(O)CCCc1ccc2c(c1)CCc1ccccc1-2`?
SENP1 inh: 0.6; NRP1-CendR mod: 5.6; SENP7 inh: -14.2; SENP8 block-1: -28.9; SENP8 block-2: 33.8; SENP6 block: 50.2*; SENP8 conf: 76.8*; SENP6 confirm: 75.7*; SENP7 confirm: 88.3*; Casp3 select: 67.9*; SENP luc ctr: 81.0*

Results for O=C1NC(=S)S/C1=C\c1coc2ccc(O)cc2c1=O ?
SENP1 inh: 0.7; NRP1-CendR mod: -175.8; SENP7 inh: 4.4; SENP8 block-1: 17.7; SENP8 block-2: 60.5*; SENP6 block: 80.8*; SENP8 conf: 7.0; SENP6 confirm: 69.3*; SENP7 confirm: 44.5; Casp3 select: 37.0; SENP luc ctr: 74.1*

What do the screens show for `Cc1[nH]c2ccccc2c1N=Nc1ccccc1F`?
SENP1 inh: -3.0; NRP1-CendR mod: -0.6; SENP7 inh: 1.7; SENP8 block-1: 4.2; SENP8 block-2: 3.2; SENP6 block: -12.6

How did COc1ccc(NC(=O)CC2Nc3cccc4cccc(c34)NC2=O)cc1 (configuration not stated) do in these assays?
SENP1 inh: -22.9; NRP1-CendR mod: -3.8; SENP7 inh: 66.6*; SENP8 block-1: -63.8; SENP8 block-2: 59.2*; SENP6 block: 93.3*; SENP8 conf: 3.1; SENP6 confirm: 4.2; SENP7 confirm: 11.7; Casp3 select: 7.6; SENP luc ctr: 2.1

How did O=C(c1ccccc1)C1CCN(C(=O)C2CCC(=O)N(Cc3cccc(F)c3)C2)CC1 (configuration not stated) do in these assays?
SENP1 inh: 0.8; NRP1-CendR mod: 4.9; SENP7 inh: -2.6; SENP8 block-1: 5.8; SENP8 block-2: -4.8; SENP6 block: 4.3

How did O=C(O)c1ccc2cc(-c3ccccc3)[nH]c2c1 do in these assays?
SENP1 inh: 4.2; NRP1-CendR mod: 1.3; SENP7 inh: 99.8*; SENP8 block-1: -454.2; SENP8 block-2: 97.5*; SENP6 block: 95.4*; SENP8 conf: 6.8; SENP6 confirm: 100.7*; SENP7 confirm: 103.7*; Casp3 select: 47.8; SENP luc ctr: 50.3*
